Calls of active or inactive are those of the source. The calls are words filed in the database; no cut-off is given here.
Tests used:
[1] = Cytotoxicity against human HL60 cells after 48 hrs by MTT assay; type: functional, cell-based; details: HL-60, 48 h
Summary of the method: (§1)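 Cells seeded 1 × 10^4 per well and incubated overnight, then given compound at 0–50 µM for 48 h. MTT added (20 µL of 5 mg/mL stock) for 4 h at 37 °C; formazan dissolved in DMSO, absorbance read at 570 nm. Triplicates; IC50 from mean OD versus concentration curves.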

HeLa = test: Cytotoxicity against human HeLa cells after 48 hrs by MTT assay; type: functional, cell-based; summary of the method: as §1
K562 = test: Cytotoxicity against human K562 cells after 48 hrs by MTT assay; type: functional, cell-based; details: K562, 48 h; summary of the method: as §1
A549 = test: Cytotoxicity against human A549 cells after 48 hrs by MTT assay; type: functional, cell-based; details: A549, 48 h; summary of the method: as §1
[2] = target: T1, DNA topoisomerase 1 (Homo sapiens) (UniProt P11387); test: Inhibition of Topo 1 (unknown origin)-mediated relaxation of supercoiled pBR322 plasmid at 25 uM after 30 mins by agarose gel electrophoresis
T1 sequence (whole entry): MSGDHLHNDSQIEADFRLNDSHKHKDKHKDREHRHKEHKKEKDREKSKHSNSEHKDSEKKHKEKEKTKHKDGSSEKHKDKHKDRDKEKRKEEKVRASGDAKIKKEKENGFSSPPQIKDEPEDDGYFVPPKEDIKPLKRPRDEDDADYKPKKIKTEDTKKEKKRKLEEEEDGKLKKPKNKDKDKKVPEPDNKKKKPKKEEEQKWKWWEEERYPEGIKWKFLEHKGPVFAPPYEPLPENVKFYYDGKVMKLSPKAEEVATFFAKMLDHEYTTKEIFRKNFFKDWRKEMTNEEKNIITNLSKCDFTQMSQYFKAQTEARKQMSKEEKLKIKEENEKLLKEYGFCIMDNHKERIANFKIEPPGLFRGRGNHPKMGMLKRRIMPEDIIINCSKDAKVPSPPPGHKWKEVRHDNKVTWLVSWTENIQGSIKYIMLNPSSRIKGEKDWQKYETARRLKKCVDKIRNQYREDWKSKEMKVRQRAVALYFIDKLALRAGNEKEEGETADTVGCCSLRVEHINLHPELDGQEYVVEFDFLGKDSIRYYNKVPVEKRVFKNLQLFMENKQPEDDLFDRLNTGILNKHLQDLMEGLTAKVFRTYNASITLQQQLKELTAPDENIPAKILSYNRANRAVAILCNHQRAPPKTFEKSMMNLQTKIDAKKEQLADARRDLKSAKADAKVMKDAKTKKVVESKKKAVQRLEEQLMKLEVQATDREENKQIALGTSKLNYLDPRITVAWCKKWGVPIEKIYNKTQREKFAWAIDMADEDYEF
Summary of the method: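 Topo I with supercoiled pBR322 and compound, 30 min at 37 °C. Stopped with SDS/bromophenol blue/glycerol dye; run on 1% agarose gel in TAE for 1 h and stained with Gel Red.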

[3] = target: DNA topoisomerase 2-alpha (Homo sapiens) (UniProt P11388); test: Inhibition of human Topo 2-mediated relaxation of supercoiled pBR322 plasmid at 25 to 50 uM after 30 mins by agarose gel electrophoresis
[4] = target: T2, DNA topoisomerase (Bos taurus) (UniProt A0JN73); test: Induction of calf thymus Topo 1-pBR322 DNA cleavage complex formation assessed as nicked DNA formation after 30 mins by agarose gel electrophoresis
T2 sequence (whole entry): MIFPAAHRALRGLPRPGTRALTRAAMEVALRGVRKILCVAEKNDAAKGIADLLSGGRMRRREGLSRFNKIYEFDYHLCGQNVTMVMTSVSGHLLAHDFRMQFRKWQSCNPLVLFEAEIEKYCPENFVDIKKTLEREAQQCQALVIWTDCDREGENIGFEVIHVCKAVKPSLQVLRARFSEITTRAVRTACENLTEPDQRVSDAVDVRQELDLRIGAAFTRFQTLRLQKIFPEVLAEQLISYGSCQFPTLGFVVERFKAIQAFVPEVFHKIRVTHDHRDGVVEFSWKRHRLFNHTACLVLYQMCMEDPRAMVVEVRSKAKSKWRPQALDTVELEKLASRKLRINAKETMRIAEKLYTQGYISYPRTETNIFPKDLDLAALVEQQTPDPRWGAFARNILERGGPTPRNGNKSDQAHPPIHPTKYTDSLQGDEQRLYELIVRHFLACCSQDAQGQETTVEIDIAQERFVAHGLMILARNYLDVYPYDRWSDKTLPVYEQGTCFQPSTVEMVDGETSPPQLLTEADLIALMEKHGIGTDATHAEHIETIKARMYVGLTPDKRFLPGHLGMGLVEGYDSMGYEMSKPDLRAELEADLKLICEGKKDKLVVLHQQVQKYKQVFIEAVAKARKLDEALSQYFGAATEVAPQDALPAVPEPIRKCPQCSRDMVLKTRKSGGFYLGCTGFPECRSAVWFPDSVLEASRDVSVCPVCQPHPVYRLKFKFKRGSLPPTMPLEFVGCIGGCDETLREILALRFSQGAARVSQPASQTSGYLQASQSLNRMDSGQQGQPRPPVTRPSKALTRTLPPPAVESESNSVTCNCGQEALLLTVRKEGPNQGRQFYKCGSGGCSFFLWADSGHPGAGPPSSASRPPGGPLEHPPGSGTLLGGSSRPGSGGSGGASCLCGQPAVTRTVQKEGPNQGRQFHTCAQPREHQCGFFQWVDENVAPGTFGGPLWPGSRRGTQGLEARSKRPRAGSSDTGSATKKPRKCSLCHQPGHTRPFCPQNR
Summary of the method: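 Calf thymus Topo I (10 units) with 0.1 µg supercoiled pBR322 and 0.5–50 µM compound in Topo I buffer (pH 7.5) for […]. Complexes trapped with SDS then NaEDTA, followed by proteinase K for 30 min at 45 °C. Samples run on 1% agarose gel containing 0.5 µg/mL ethidium bromide. Nicked DNA quantified by optical density.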

[5] = target: T1, DNA topoisomerase 1 (Homo sapiens); test: Induction of Topo 1-DNA cleavage complex formation in human HL60 cells after 1 hr by ICE assay; type: cell-based; details: HL-60
Summary of the method: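 Mid-log phase HL-60 cells exposed to 2, 5 or 10 µM compound (DMSO vehicle 1.0% v/v) for 1 h, then lysed in DNAzol. DNA was ethanol-precipitated, redissolved and quantified. 2 µg DNA in 25 mM NaH2PO4 pH 6.5 was blotted onto nitrocellulose. Covalent Topo I was probed with rabbit anti-human Topo I (1:1000) and HRP secondary (1:3000), read by chemiluminescence.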

[6] = target: DNA topoisomerase 2-alpha (Homo sapiens) (UniProt P11388); test: Inhibition of human Topo 2-mediated relaxation of supercoiled pBR322 plasmid at 25 uM after 30 mins by agarose gel electrophoresis

Chain of DNA topoisomerase 2-alpha (Homo sapiens) (P11388 whole entry): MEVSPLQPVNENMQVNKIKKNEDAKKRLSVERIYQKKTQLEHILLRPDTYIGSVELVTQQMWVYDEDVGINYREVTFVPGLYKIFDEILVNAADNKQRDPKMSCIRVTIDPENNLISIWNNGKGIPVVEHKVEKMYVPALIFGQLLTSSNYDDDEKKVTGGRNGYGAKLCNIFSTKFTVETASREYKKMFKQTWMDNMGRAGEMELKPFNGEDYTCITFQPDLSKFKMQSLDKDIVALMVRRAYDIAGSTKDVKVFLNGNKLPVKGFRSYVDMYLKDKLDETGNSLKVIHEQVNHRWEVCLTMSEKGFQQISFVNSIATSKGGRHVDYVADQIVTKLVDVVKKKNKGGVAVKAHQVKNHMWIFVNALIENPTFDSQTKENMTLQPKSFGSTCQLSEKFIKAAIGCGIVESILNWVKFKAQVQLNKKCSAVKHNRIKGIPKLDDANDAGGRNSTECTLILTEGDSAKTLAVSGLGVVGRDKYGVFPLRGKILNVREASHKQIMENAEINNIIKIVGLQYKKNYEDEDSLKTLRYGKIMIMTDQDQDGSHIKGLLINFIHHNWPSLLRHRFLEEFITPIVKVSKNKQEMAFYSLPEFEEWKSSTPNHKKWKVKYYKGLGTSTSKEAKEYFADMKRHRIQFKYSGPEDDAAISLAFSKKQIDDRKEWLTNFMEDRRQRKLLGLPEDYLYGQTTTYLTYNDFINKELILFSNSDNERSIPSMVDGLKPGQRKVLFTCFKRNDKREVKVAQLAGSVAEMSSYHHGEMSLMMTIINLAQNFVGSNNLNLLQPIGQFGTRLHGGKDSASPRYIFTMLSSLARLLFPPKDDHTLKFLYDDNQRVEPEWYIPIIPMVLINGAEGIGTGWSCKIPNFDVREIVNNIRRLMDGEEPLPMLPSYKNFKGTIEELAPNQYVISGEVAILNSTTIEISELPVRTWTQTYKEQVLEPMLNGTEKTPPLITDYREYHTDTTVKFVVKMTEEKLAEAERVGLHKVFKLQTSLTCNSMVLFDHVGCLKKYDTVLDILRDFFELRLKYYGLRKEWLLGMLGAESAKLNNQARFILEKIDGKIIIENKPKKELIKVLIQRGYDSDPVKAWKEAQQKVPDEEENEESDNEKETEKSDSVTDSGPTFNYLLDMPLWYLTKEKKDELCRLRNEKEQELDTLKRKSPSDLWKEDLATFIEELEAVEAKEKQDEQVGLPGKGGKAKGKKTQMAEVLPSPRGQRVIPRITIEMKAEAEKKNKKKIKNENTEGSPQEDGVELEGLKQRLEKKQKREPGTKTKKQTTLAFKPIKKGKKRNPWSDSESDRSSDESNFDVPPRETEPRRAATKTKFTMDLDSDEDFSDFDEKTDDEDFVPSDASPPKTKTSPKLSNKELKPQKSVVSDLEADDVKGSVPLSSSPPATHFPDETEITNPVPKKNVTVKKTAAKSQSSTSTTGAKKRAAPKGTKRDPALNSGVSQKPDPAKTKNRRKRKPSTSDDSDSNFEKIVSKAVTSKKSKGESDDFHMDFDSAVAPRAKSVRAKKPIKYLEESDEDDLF

Compound	IC50 [1]	IC50 (HeLa)	IC50 (K562)	IC50 (A549)	Topo I relaxation inhibition (active/not active) [2]	Topo 2 inhibition (active/not active) [3]	Activity [4]	Activity [5]	Topo 2 inhibition (active/not active) [6]
COc1ccc2c3nc4cc(Cl)ccc4n(CCCN(C)C)c-3cc(=O)c2c1	6.43 µM	43 µM	22.8 µM	31.5 µM	–	–	–	–	–
CCN(CC)CCCCn1c2cc(=O)c3ccccc3c-2nc2ccccc21	0.22 µM	29.4 µM	26 µM	18.9 µM	–	–	–	–	–
O=c1cc2n(CCCN3CCOCC3)c3ccccc3nc-2c2ccccc12	1.28 µM	> 50 µM	25.2 µM	45.4 µM	–	–	–	–	–
O=c1cc2n(CCN3CCOCC3)c3ccccc3nc-2c2ccccc12	6.91 µM	> 50 µM	> 40 µM	> 50 µM	–	–	–	–	–
CN(C)CCCn1c2cc(=O)c3ccccc3c-2nc2ccccc21	0.21 µM	8.41 µM	5.93 µM	13.5 µM	Active	Active	–	–	–
CCN(CC)CCn1c2cc(=O)c3ccccc3c-2nc2ccccc21	0.31 µM	25.4 µM	25.6 µM	29.2 µM	–	–	–	–	–
CN1CCN(CCCn2c3cc(=O)c4ccccc4c-3nc3ccccc32)CC1	1.22 µM	26.7 µM	24 µM	23.6 µM	–	–	–	–	–
CC[C@@]1(O)C(=O)OCc2c1cc1n(c2=O)Cc2cc3ccccc3nc2-1 [CAMPTOTHECIN]	0.07 µM	11.6 µM	5.37 µM	26.4 µM	–	–	Dose-dependent effect	Dose-dependent effect	–
O=c1cc2n(CCN3CCCCC3)c3ccccc3nc-2c2ccccc12	0.93 µM	32 µM	25.2 µM	37.3 µM	inactive	Active	–	–	–
COc1ccc2c3nc4ccccc4n(CCCN(C)C)c-3cc(=O)c2c1	0.15 µM	28.4 µM	6.12 µM	24.6 µM	inactive	–	–	–	–
O=c1cc2n(CCCN3CCCCC3)c3ccccc3nc-2c2ccccc12	0.52 µM	27.4 µM	10.3 µM	33 µM	inactive	Active	–	–	–
COc1ccc2c(c1)nc1c3ccccc3c(=O)cc-1n2CCCN(C)C	0.96 µM	24.9 µM	20.2 µM	25.9 µM	inactive	–	–	–	–
CN(C)CCCn1c2cc(=O)c3ccccc3c-2nc2cccnc21	0.62 µM	4.52 µM	36.8 µM	20.4 µM	inactive	–	–	–	inactive

From ChEMBL document CHEMBL3407378, “Design, synthesis and biological evaluation of novel 7-alkylamino substituted benzo[a]phenazin derivatives as dual topoisomerase I/II inhibitors” (Eur J Med Chem, 2015)
